In publication PMC3398245 (Analytical Biochemistry, 2012) one finds IC50 data, which are given here for two compounds.

For assay [1], the target named is T1, GST-RIP1 kinase domain (Homo sapiens, UniProt Q13546).
T1 sequence (Q13546 8-327): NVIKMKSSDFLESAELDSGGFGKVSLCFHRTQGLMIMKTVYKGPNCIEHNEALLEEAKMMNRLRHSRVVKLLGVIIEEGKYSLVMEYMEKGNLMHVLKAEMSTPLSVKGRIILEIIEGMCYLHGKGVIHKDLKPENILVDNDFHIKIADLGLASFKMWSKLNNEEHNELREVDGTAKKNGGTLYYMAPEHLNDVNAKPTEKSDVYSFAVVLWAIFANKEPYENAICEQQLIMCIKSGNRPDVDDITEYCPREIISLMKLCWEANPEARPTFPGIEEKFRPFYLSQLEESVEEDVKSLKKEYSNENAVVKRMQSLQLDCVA
The assay is described as follows: FP competition assay with fluorescein-Nec-1. It is filed as binding. As to conditions: competition with 50 nM 20, 2.6 µM GST-RIP1, 3% DMSO.

Assay [2] addresses T1, GST-RIP1 kinase domain. The assay is described as follows: FP competition assay with fluorescein-Nec-3. Type of assay: binding. As to conditions: competition with 50 nM 26, 3.4 µM GST-RIP1, 3% DMSO. In outline:
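Human RIP1 kinase domain (aa 8–327) as a GST fusion, expressed in baculovirus-infected Sf9 cells and purified by glutathione affinity and gel filtration. Tracer (50 nM) preincubated 5 min with 3.4 µM protein. Test compound titrated 0–100 µM at 3% final DMSO, then 10 min incubation. FP read at ex 485/em 535 nm in mP. IC50 from nonlinear variable-slope fit.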

`CN1C(=O)C(Cc2c[nH]c3ccccc23)NC1=S` (stereo not shown) [Compound 1]: the IC50 at GST-RIP1 kinase domain [1] was determined as 9.9 ± 0.6 µM; at GST-RIP1 kinase domain [2], 7 ± 0.7 µM.
Take `COc1ccc2c(c1)C1=NN(C(C)=O)C(c3ccc(F)cc3)C1CC2` (stereo not shown) [Compound 7]: the results for the IC50 on GST-RIP1 kinase domain [1] and at GST-RIP1 kinase domain [2] were 10.7 ± 1.8 µM and 3.9 ± 0.7 µM, respectively.
